# Assays:
# Settings in all cases: in vivo
# Rattus norvegicus [1] = experiment: Distribution (percent dose/g of tissue) of radioactivity 24 hr after intravenous administration of [125I]-labeled compound in rat thyroid; assay type: ADME, organism-based, Thyroid gland
# How it was run: (§1)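 Radioiodinated ester given IV to adult female Sprague–Dawley rats (200–300 g), 5–50 μCi per animal, 3–5 rats per compound. Rats killed by exsanguination under ether at 24 h. Organs blotted, large ones minced, weighed samples gamma-counted in well scintillation counter (84% efficiency). Value is % administered dose per g tissue, background-corrected; mean with SEM.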
# Rattus norvegicus [2] = experiment: Distribution (percent dose/g of tissue) of radioactivity 24 hr after intravenous administration of [125I]-labeled compound in rat spleen; assay type: ADME, organism-based; how it was run: as §1
# Rattus norvegicus [3] = experiment: Distribution (percent dose/g of tissue) of radioactivity 24 hr after intravenous administration of [125I]-labeled compound in rat blood; assay type: ADME, organism-based; how it was run: as §1
# Rattus norvegicus [4] = experiment: Distribution (percent dose/g of tissue) of radioactivity 24 hr after intravenous administration of [125I]-labeled compound in rat lung; assay type: ADME, organism-based; how it was run: as §1
# Rattus norvegicus [5] = experiment: Distribution (percent dose/g of tissue) of radioactivity 24 hr after intravenous administration of [125I]-labeled compound in rat plasma; assay type: ADME, organism-based; how it was run: as §1
# Rattus norvegicus [6] = experiment: Distribution (percent dose/g of tissue) of radioactivity 24 hr after intravenous administration of [125I]-labeled compound in rat adrenal cortex; assay type: ADME, organism-based; how it was run: as §1
# Rattus norvegicus [7] = experiment: Distribution (percent dose/g of tissue) of radioactivity 24 hr after intravenous administration of [125I]-labeled compound in rat heart; assay type: ADME, organism-based; how it was run: as §1
# Rattus norvegicus [8] = experiment: Distribution (percent dose/g of tissue) of radioactivity 24 hr after intravenous administration of [125I]-labeled compound in rat liver; assay type: ADME, organism-based; how it was run: as §1
# Rattus norvegicus [9] = experiment: Distribution (percent dose/g of tissue) of radioactivity 24 hr after intravenous administration of [125I]-labeled compound in rat ovary; assay type: ADME, organism-based, Female gonad; how it was run: as §1
# Rattus norvegicus [10] = experiment: Distribution (percent dose/g of tissue) of radioactivity 24 hr after intravenous administration of [125I]-labeled compound to rat thyroid; assay type: ADME, organism-based, Thyroid gland; how it was run: as §1
# Rattus norvegicus [11] = experiment: Distribution (percent dose/g of tissue) of radioactivity 24 hr after intravenous administration of [125I]-labeled compound to rat spleen; assay type: ADME, organism-based; how it was run: as §1
# Rattus norvegicus [12] = experiment: Distribution (percent dose/g of tissue) of radioactivity 24 hr after intravenous administration of [125I]-labeled compound to rat blood; assay type: ADME, organism-based; how it was run: as §1
Activity (Rattus norvegicus [1]),Activity (Rattus norvegicus [2]),Activity (Rattus norvegicus [3]),Activity (Rattus norvegicus [4]),Activity (Rattus norvegicus [5]),Activity (Rattus norvegicus [6]),Activity (Rattus norvegicus [7]),Activity (Rattus norvegicus [8]),Activity (Rattus norvegicus [9]),Activity (Rattus norvegicus [10]),Activity (Rattus norvegicus [11]),Activity (Rattus norvegicus [12]),SMILES
6.92 % dose (g of tissue)-1,1.49 % dose (g of tissue)-1,–,0.94 % dose (g of tissue)-1,0.36 % dose (g of tissue)-1,3.86 % dose (g of tissue)-1,0.11 % dose (g of tissue)-1,3.28 % dose (g of tissue)-1,6.21 % dose (g of tissue)-1,–,–,0.2 % dose (g of tissue)-1,CC(C)CCCC(C)C1CCC2C3CC=C4CC(OC(=O)c5ccc(I)cc5)CCC4(C)C3CCC12C (centres undefined)
67.52 % dose (g of tissue)-1,0.51 % dose (g of tissue)-1,0.13 % dose (g of tissue)-1,0.5 % dose (g of tissue)-1,0.16 % dose (g of tissue)-1,3.56 % dose (g of tissue)-1,0.08 % dose (g of tissue)-1,0.42 % dose (g of tissue)-1,1.35 % dose (g of tissue)-1,–,–,–,CC(C)CCCC(C)C1CCC2C3CC=C4CC(OC(=O)CCc5ccc(I)cc5)CCC4(C)C3CCC12C (centres undefined)
1.96 % dose (g of tissue)-1,1.89 % dose (g of tissue)-1,0.44 % dose (g of tissue)-1,0.94 % dose (g of tissue)-1,0.8 % dose (g of tissue)-1,14.67 % dose (g of tissue)-1,0.21 % dose (g of tissue)-1,5.18 % dose (g of tissue)-1,13.68 % dose (g of tissue)-1,–,–,–,CC(C)CCCC(C)C1CCC2C3CC=C4CC(OC(=O)c5ccccc5I)CCC4(C)C3CCC12C (centres undefined)
7.3 % dose (g of tissue)-1,1.86 % dose (g of tissue)-1,–,0.46 % dose (g of tissue)-1,0.55 % dose (g of tissue)-1,12.76 % dose (g of tissue)-1,0.16 % dose (g of tissue)-1,5.03 % dose (g of tissue)-1,15.7 % dose (g of tissue)-1,–,–,0.3 % dose (g of tissue)-1,CC(C)CCCC(C)C1CCC2C3CC=C4CC(OC(=O)c5cccc(I)c5)CCC4(C)C3CCC12C (centres undefined)
27.09 % dose (g of tissue)-1,0.5 % dose (g of tissue)-1,1.02 % dose (g of tissue)-1,0.65 % dose (g of tissue)-1,1.88 % dose (g of tissue)-1,3.29 % dose (g of tissue)-1,0.33 % dose (g of tissue)-1,1.25 % dose (g of tissue)-1,2.32 % dose (g of tissue)-1,–,–,–,CC(C)CCCC(C)C1CCC2C3CC=C4CC(OC(=O)Cc5ccc(I)cc5)CCC4(C)C3CCC12C (centres undefined)

# Second part, the compound before the results:
SMILES,Activity (Rattus norvegicus [1]),Activity (Rattus norvegicus [2]),Activity (Rattus norvegicus [3]),Activity (Rattus norvegicus [4]),Activity (Rattus norvegicus [5]),Activity (Rattus norvegicus [6]),Activity (Rattus norvegicus [7]),Activity (Rattus norvegicus [8]),Activity (Rattus norvegicus [9]),Activity (Rattus norvegicus [10]),Activity (Rattus norvegicus [11]),Activity (Rattus norvegicus [12])
CC(C)CCCC(C)C1CCC2C3CC=C4CC(OC(=O)Cc5ccccc5I)CCC4(C)C3CCC12C (centres undefined),46.31 % dose (g of tissue)-1,1.31 % dose (g of tissue)-1,0.21 % dose (g of tissue)-1,0.43 % dose (g of tissue)-1,0.29 % dose (g of tissue)-1,9.19 % dose (g of tissue)-1,0.15 % dose (g of tissue)-1,3.99 % dose (g of tissue)-1,5.97 % dose (g of tissue)-1,–,–,–
CC(C)CCCC(C)C1CCC2C3CC=C4CC(OC(=O)c5cc(I)cc(I)c5I)CCC4(C)C3CCC12C (centres undefined),–,–,0.57 % dose (g of tissue)-1,0.7 % dose (g of tissue)-1,1.02 % dose (g of tissue)-1,9.03 % dose (g of tissue)-1,–,5.11 % dose (g of tissue)-1,16.19 % dose (g of tissue)-1,2.63 % dose (g of tissue)-1,1.68 % dose (g of tissue)-1,–
CC(C)CCCC(C)C1CCC2C3CC=C4CC(OC(=O)CCCc5ccc(I)cc5)CCC4(C)C3CCC12C (centres undefined),30.09 % dose (g of tissue)-1,0.16 % dose (g of tissue)-1,0.87 % dose (g of tissue)-1,0.4 % dose (g of tissue)-1,1.51 % dose (g of tissue)-1,1.94 % dose (g of tissue)-1,0.25 % dose (g of tissue)-1,0.36 % dose (g of tissue)-1,3.23 % dose (g of tissue)-1,–,–,–
CC(C)CCCC(C)C1CCC2C3CC=C4CC(OC(=O)Cc5cccc(I)c5)CCC4(C)C3CCC12C (centres undefined),32.62 % dose (g of tissue)-1,0.77 % dose (g of tissue)-1,0.14 % dose (g of tissue)-1,0.27 % dose (g of tissue)-1,0.24 % dose (g of tissue)-1,3.4 % dose (g of tissue)-1,0.11 % dose (g of tissue)-1,2.11 % dose (g of tissue)-1,5.05 % dose (g of tissue)-1,–,–,–
CC(C)CCCC(C)C1CCC2C3CC=C4CC(OC(=O)c5cc(I)c(I)c(I)c5)CCC4(C)C3CCC12C (centres undefined),–,–,0.54 % dose (g of tissue)-1,0.97 % dose (g of tissue)-1,1.01 % dose (g of tissue)-1,7.48 % dose (g of tissue)-1,0.2 % dose (g of tissue)-1,4.8 % dose (g of tissue)-1,12.53 % dose (g of tissue)-1,6.06 % dose (g of tissue)-1,2.98 % dose (g of tissue)-1,–

# — ChEMBL document CHEMBL1122065, “Potential organ- or tumor-imaging agents. 22. Acyl-labeled cholesterol esters” (J Med Chem, 1982)
